pIC50: −log10 of the molar value. The source made the active and inactive calls. The calls are words filed in the database; no cut-off is given here.
Assays:
MCF7 [1] = assay: Antiproliferative activity against human MCF7 cells after 24 hrs by MTT assay; type: functional, cell-based; conditions: MCF7, 24 h
MDA-MB-231 [2] = assay: Antiproliferative activity against human MDA-MB-231 cells after 24 hrs by MTT assay; type: functional, cell-based; conditions: MDA-MB-231, 24 h
[3] = biological target: Bromodomain-containing protein 4 (Homo sapiens, UniProt O60885); assay: Inhibition of His/thioredoxin-tagged human recombinant BRD4 bromodomain-1 (43 to 166 residues) expressed in Escherichia coli BL21 Star (DE3) pre-incubated for 30 mins followed by biotinylated histone peptide H4 addition measured after 30 mins by AlphaScreen assay
MDA-MB-231 [4] = assay: Induction of autophagy in human MDA-MB-231 cells assessed as downregulation of p62/SQSTM1 expression at […] by Western blot analysis; type: functional, cell-based
MCF7 [5] = assay: Induction of autophagy in GFP/mRFP treated human MCF7 cells assessed as induction of LC3 puncta at 150 uM by fluorescence microscopic analysis; type: functional, cell-based
How it was run: (§1)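 MCF-7 or MDA-MB-231 cells transfected with GFP/mRFP-LC3 plasmid, then treated with 150 µM for indicated times. GFP-LC3 puncta observed by fluorescence microscopy.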

MCF7 [6] = assay: Induction of autophagy in human MCF7 cells assessed as downregulation of p62/SQSTM1 expression at […] by Western blot analysis; type: functional, cell-based
MDA-MB-231 [7] = assay: Induction of autophagy in GFP/mRFP treated human MDA-MB-231 cells assessed as induction of LC3 puncta at 150 uM by fluorescence microscopic analysis; type: functional, cell-based; how it was run: as §1

Row | SMILES | pIC50 (MCF7 [1]) | pIC50 (MDA-MB-231 [2]) | pIC50 [3] | Activity (MDA-MB-231 [4]) | Activity (MCF7 [5]) | Activity (MCF7 [6]) | Activity (MDA-MB-231 [7])
1 | CC1CCc2c(sc3nc(-c4ccc(O)cc4)[nH]c(=O)c23)C1 (configuration not stated) | 4.91 | 4.64 | 5.37 |  |  |  | 
2 | CN1CCc2c(sc3nc(Cc4ccc(-c5ccccc5)cc4)[nH]c(=O)c23)C1 | < 4.52 | < 4.52 | < 5.00 |  |  |  | 
3 | CC1CCc2c(sc3nc(-c4cccc(O)c4)[nH]c(=O)c23)C1 (configuration not stated) | < 4.52 | < 4.52 | < 5.00 |  |  |  | 
4 | CCCc1cc2c(=O)[nH]c(-c3ccc(O)cc3)nc2s1 | < 4.52 | 4.55 | 5.07 |  |  |  | 
5 | COc1cc(OC)c2c(=O)[nH]c(-c3cc(C)c(OCCO)c(C)c3)nc2c1 [APABETALONE] | 3.85 | 3.81 |  | Active | Active | Active | Active
6 | O=c1[nH]c(-c2ccccc2)nc2sc3c(c12)CCN(Cc1ccccc1)C3 | < 4.52 | < 4.52 | < 5.00 |  |  |  | 
7 | CC1CCc2c(sc3nc(-c4ccc(C(F)(F)F)cc4)[nH]c(=O)c23)C1 (configuration not stated) | < 4.52 | < 4.52 | < 5.00 |  |  |  | 
8 | CCCc1cc2c(=O)[nH]c(Cc3ccc(-c4ccccc4)cc3)nc2s1 | < 4.52 | < 4.52 | < 5.00 |  |  |  | 
9 | Cc1cc(-c2nc3sc4c(c3c(=O)[nH]2)CCCC4)cc(C)c1O | 4.60 | 4.56 | 5.16 |  |  |  | 
10 | Cc1cc(-c2nc3sc4c(c3c(=O)[nH]2)CCCCC4)cc(C)c1O | 5.55 | 5.08 | 6.31 |  |  |  | 
11 | COc1ccccc1-c1nc2sc3c(c2c(=O)[nH]1)CCC3 | 5.65 | 5.27 | 6.11 |  |  |  | 
12 | Oc1nc(-c2ccccc2)nc2sc3c(c12)CCCC3 | < 4.52 | < 4.52 | < 5.00 |  |  |  | 
13 | O=c1[nH]c(-c2ccc(Br)cc2)nc2sc3c(c12)CCCC3 | < 4.52 | < 4.52 | < 5.00 |  |  |  | 
14 | CN1CCc2c(sc3nc(-c4cccc(Br)c4)[nH]c(=O)c23)C1 | 5.66 | 5.08 | 5.98 |  |  |  | 
15 | Cc1cc(-c2nc3sc4c(c3c(=O)[nH]2)CCC(C)C4)cc(C)c1O (configuration not stated) | 5.25 | 5.03 | 5.49 |  |  |  | 
16 | COc1cccc(-c2nc3sc4c(c3c(=O)[nH]2)CCCC4)c1 | < 4.52 | < 4.52 | < 5.00 |  |  |  | 
17 | O=c1[nH]c(Cc2ccccc2)nc2sc3c(c12)CCCCC3 | 5.35 | 5.24 | 6.09 |  |  |  | 
18 | Cc1sc2c(c1C)C(c1ccc(Cl)cc1)=N[C@@H](CC(=O)OC(C)(C)C)c1nnc(C)n1-2 | 4.54 | 4.48 |  |  |  |  | 
19 | CCCc1cc2c(=O)[nH]c(-c3cccc(OC)c3)nc2s1 | < 4.52 | < 4.52 | < 5.00 |  |  |  | 
20 | O=c1[nH]c(-c2ccc(O)cc2)nc2sc3c(c12)CCCC3 | 4.64 | < 4.52 | 5.14 |  |  |  | 
21 | CC1CCc2c(sc3nc(-c4cccc(Br)c4)[nH]c(=O)c23)C1 (configuration not stated) | 5.57 | 4.79 | 5.99 |  |  |  | 
22 | O=c1[nH]c(-c2ccc(C(F)(F)F)cc2)nc2sc3c(c12)CCCC3 | 4.55 | < 4.52 | < 5.00 |  |  |  | 
23 | O=c1[nH]c(-c2ccc(Br)cc2)nc2sc3c(c12)CCC3 | 4.67 | < 4.52 | 5.05 |  |  |  | 
24 | O=c1[nH]c(-c2ccccc2)nc2sc3c(c12)CCC3 | < 4.52 | < 4.52 | < 5.00 |  |  |  | 
25 | COc1cccc(-c2nc(=O)c3c4c(sc3[nH]2)CC(C)CC4)c1 (configuration not stated) | < 4.52 | < 4.52 | < 5.00 |  |  |  | 

Row | SMILES | pIC50 (MCF7 [1]) | pIC50 (MDA-MB-231 [2]) | pIC50 [3] | Activity (MDA-MB-231 [4]) | Activity (MCF7 [5]) | Activity (MCF7 [6]) | Activity (MDA-MB-231 [7])
26 | CC1CCc2c(sc3nc(-c4ccc(Br)cc4)[nH]c(=O)c23)C1 (configuration not stated) | < 4.52 | < 4.52 | < 5.00 |  |  |  | 
27 | O=c1[nH]c(-c2cccc(Br)c2)nc2sc3c(c12)CCC3 | < 4.52 | < 4.52 | < 5.00 |  |  |  | 
28 | O=c1[nH]c(-c2cccc(O)c2)nc2sc3c(c12)CCCCC3 | 4.88 | 4.76 | 5.40 |  |  |  | 
29 | O=c1[nH]c(-c2ccc(Br)cc2)nc2sc3c(c12)CCCCC3 | < 4.52 | < 4.52 | < 5.00 |  |  |  | 
30 | Cc1cc(-c2nc3sc4c(c3c(=O)[nH]2)CCN(Cc2ccccc2)C4)cc(C)c1O | < 4.52 | < 4.52 | < 5.00 |  |  |  | 
31 | O=c1[nH]c(-c2ccc(O)cc2)nc2sc3c(c12)CCCCC3 | 5.81 | 5.48 | 6.25 |  |  |  | 
32 | O=c1[nH]c(-c2ccc(O)cc2)nc2sc3c(c12)CCN(Cc1ccccc1)C3 | 4.77 | < 4.52 | 5.20 |  |  |  | 
33 | CN1CCc2c(sc3nc(-c4cccc(O)c4)[nH]c(=O)c23)C1 | < 4.52 | < 4.52 | < 5.00 |  |  |  | 
34 | CCCc1cc2c(=O)[nH]c(-c3cccc(Br)c3)nc2s1 | < 4.52 | < 4.52 | < 5.00 |  |  |  | 
35 | O=c1[nH]c(-c2cccc(Br)c2)nc2sc3c(c12)CCCCC3 | 4.73 | < 4.52 | 5.24 |  |  |  | 
36 | CC1CCc2c(sc3nc(-c4ccccc4)[nH]c(=O)c23)C1 (configuration not stated) | < 4.52 | < 4.52 | < 5.00 |  |  |  | 
37 | COc1ccccc1-c1nc2sc3c(c2c(=O)[nH]1)CCN(C)C3 | 5.25 | 5.09 | 5.61 |  |  |  | 
38 | O=c1[nH]c(-c2ccc(C(F)(F)F)cc2)nc2sc3c(c12)CCC3 | 5.08 | 4.83 | 5.82 |  |  |  | 
39 | CN1CCc2c(sc3nc(-c4ccc(C(F)(F)F)cc4)[nH]c(=O)c23)C1 | < 4.52 | 4.65 | < 5.00 |  |  |  | 
40 | CN1CCc2c(sc3nc(-c4ccc(O)cc4)[nH]c(=O)c23)C1 | 5.26 | 5.08 | 6.14 |  |  |  | 
41 | CC1CCc2c(sc3nc(Cc4ccc(-c5ccccc5)cc4)[nH]c(=O)c23)C1 (configuration not stated) | < 4.52 | < 4.52 | < 5.00 |  |  |  | 
42 | O=c1[nH]c(Cc2ccc(-c3ccccc3)cc2)nc2sc3c(c12)CCCCC3 | < 4.52 | < 4.52 | < 5.00 |  |  |  | 
43 | O=c1[nH]c(-c2ccc(C(F)(F)F)cc2)nc2sc3c(c12)CCN(Cc1ccccc1)C3 | < 4.52 | < 4.52 | < 5.00 |  |  |  | 
44 | Cc1cc(-c2nc3sc4c(c3c(=O)[nH]2)CCC4)cc(C)c1O | 4.73 | 4.64 | 5.20 |  |  |  | 
45 | COc1cccc(-c2nc3sc4c(c3c(=O)[nH]2)CCN(Cc2ccccc2)C4)c1 | < 4.52 | < 4.52 | < 5.00 |  |  |  | 
46 | O=c1[nH]c(-c2ccc(C(F)(F)F)cc2)nc2sc3c(c12)CCCCC3 | < 4.52 | < 4.52 | < 5.00 |  |  |  | 
47 | CC1CCc2c(sc3nc(Cc4ccccc4)[nH]c(=O)c23)C1 (configuration not stated) | < 4.52 | < 4.52 | < 5.00 |  |  |  | 
48 | O=c1[nH]c(-c2ccc(F)cc2F)nc2sc3c(c12)CCCC3 | < 4.52 | < 4.52 | < 5.00 |  |  |  | 
49 | CC1CCc2c(sc3nc(-c4cc(F)c(F)c(F)c4)[nH]c(=O)c23)C1 (configuration not stated) | < 4.52 | < 4.52 | < 5.00 |  |  |  | 
50 | O=c1[nH]c(Cc2ccccc2)nc2sc3c(c12)CCC3 | < 4.52 | < 4.52 | < 5.00 |  |  |  | 

Reference: ChEMBL document CHEMBL4028911, “Discovery of a Small-Molecule Bromodomain-Containing Protein 4 (BRD4) Inhibitor That Induces AMP-Activated Protein Kinase-Modulated Autophagy-Associated Cell Death in Breast Cancer” (J Med Chem, 2017)
